Assay results: ChEMBL document CHEMBL1275289, “The synthesis, structure and activity evaluation of pyrogallol and catechol derivatives as Helicobacter pylori urease inhibitors” (Eur J Med Chem, 2010)

Key:
[1] = molecular target: T1, Urease subunit alpha/Urease subunit beta (Helicobacter pylori (strain ATCC 700392 / 26695) (Campylobacterpylori), UniProt P69996); experiment: Inhibition of cell free Helicobacter pylori ATCC 43504 urease assessed as reduction in ammonia production by indophenol based Berthelot color reaction method
Outline: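 H. pylori ATCC 43504 grown 24 h at 37 °C, microaerobic (5% O2, 10% CO2, 85% N2), in Brucella broth with 10% heat-inactivated horse serum. Cells (2.0 × 10⁸ CFU/mL) pelleted at 5000 g, 4 °C, washed twice in PBS pH 7.4, stored at −80 °C, then sonicated 60 s in water with protease inhibitors. Extract preincubated with compound 1.5 h at room temperature; ammonia measured by indophenol method.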

[2] = molecular target: T1, Urease subunit alpha/Urease subunit beta; experiment: Inhibition of urease in intact Helicobacter pylori ATCC 43504 assessed as reduction in ammonia production by indophenol based Berthelot color reaction method
Outline: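 H. pylori grown 24 h at 37 °C in Brucella broth with 10% heat-inactivated horse serum under microaerobic gas (5% O₂, 10% CO₂, 85% N₂). Cells harvested, washed twice in PBS pH 7.4, and resuspended to 4.0 × 10⁷ CFU/mL. Suspension pre-incubated with compound for 1.5 h at room temperature. Ammonia production measured by the indophenol (Berthelot) method.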

T1 sequence (P69996 whole entry): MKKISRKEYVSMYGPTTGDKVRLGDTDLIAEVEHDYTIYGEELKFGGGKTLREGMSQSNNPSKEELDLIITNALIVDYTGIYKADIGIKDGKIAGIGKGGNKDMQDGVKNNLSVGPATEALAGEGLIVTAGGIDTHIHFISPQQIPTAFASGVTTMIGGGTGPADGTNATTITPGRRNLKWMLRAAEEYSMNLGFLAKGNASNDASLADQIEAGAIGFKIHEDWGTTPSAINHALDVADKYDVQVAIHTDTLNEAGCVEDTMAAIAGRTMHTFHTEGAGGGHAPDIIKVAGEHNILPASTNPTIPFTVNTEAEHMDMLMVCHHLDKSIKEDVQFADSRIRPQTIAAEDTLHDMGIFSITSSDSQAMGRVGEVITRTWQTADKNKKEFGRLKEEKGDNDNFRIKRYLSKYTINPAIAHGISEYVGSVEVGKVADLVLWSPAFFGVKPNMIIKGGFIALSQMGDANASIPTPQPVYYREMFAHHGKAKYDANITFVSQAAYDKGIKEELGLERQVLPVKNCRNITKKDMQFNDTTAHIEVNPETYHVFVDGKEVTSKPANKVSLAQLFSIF
T1 sequence (P14916 whole entry, further chain): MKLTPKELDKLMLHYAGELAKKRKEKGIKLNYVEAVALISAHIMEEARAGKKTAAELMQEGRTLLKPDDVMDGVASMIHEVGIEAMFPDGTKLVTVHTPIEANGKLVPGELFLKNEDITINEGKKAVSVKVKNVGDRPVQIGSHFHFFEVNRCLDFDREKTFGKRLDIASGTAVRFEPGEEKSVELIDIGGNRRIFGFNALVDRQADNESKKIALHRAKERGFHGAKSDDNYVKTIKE

Row | Compound | IC50 [1] [µM] | IC50 [2] [µM]
1 | COc1ccc(CCc2ccc(Cl)cc2)cc1OC | 254 | 
2 | Oc1ccc(CCc2ccc(Br)cc2)c(O)c1O | 48 | 
3 | Oc1ccc(CCc2cccc(Cl)c2)c(O)c1O | 50 | 
4 | Oc1ccc(CCc2cccc(Br)c2)c(O)c1O | 52 | 
5 | Oc1ccc(CCc2ccc(Cl)cc2)cc1O | 8.3 | 50.1
6 | Oc1ccc(CCc2cccc(Cl)c2)cc1O | 15.7 | 94.7
7 | CCc1ccc(O)c(O)c1O | 34 | 
8 | CCCCc1ccc(O)c(O)c1O | 79 | 
9 | CCCCCCc1ccc(O)c(O)c1O | 91 | 
10 | CCCCCCCCc1ccc(O)c(O)c1O | 103 | 
11 | CCCCCCCCCCc1ccc(O)c(O)c1O | 124 | 
12 | Oc1ccc(CCc2ccc(F)cc2)cc1O | 6.2 | 32.4
13 | Oc1ccc(CCc2ccc(O)c(O)c2)cc1 | 1.5 | 4.2
14 | Oc1ccc(CCc2ccc(F)cc2)c(O)c1O | 43 | 
15 | Oc1ccc(CCc2ccc(Cl)cc2)c(O)c1O | 47 | 
16 | Oc1ccc(CCc2cccc(Br)c2)cc1O | 16.9 | 88.9
17 | COc1ccc(CCc2ccc(O)c(O)c2)cc1OC | 22.7 | 
18 | CCc1ccc(O)c(O)c1 | 4.9 | 17.3
19 | CCCCc1ccc(O)c(O)c1 | 7.9 | 38.1
20 | CCCCCCc1ccc(O)c(O)c1 | 12.3 | 77.8
21 | CCCCCCCCc1ccc(O)c(O)c1 | 58 | 
22 | COc1ccc(CCc2ccc(O)cc2)cc1OC | 204 | 
23 | COc1ccc(CCc2cccc(Cl)c2)cc1OC | 235 | 
24 | COc1ccc(CCc2ccc(O)c(O)c2O)cc1OC | 71 | 
25 | CCOc1ccc(CCc2ccc(O)c(O)c2O)cc1OCC | 69 | 
26 | CCCCCCCCCCCCc1ccc(O)c(O)c1O | 168 | 
27 | CCCCCCCCCCCCCCc1ccc(O)c(O)c1O | 250 | 
28 | Oc1ccc(CCc2ccc(O)c(O)c2O)cc1 | 32 | 
29 | COc1ccc(CCc2ccccc2O)cc1OC | 227 | 
30 | CC(=O)NO [ACETOHYDROXAMIC ACID] | 17.2 | 101
